ChEMBL document CHEMBL2417509, “Synthesis and biological evaluation of prodigiosene conjugates of porphyrin, estrone and 4-hydroxytamoxifen” (2013)
The source made the active and inactive calls. The rule behind the calls is not given here.

Tested on: MCF7
Assay: Cytotoxicity against human ER positive MCF7 cells assessed as cell viability at 1 uM after 72 hrs by MTT assay
Assay type: functional, cell-based
Summary of the method: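 Lines kept in DMEM with 10% fetal bovine serum and 1% penicillin/streptomycin at 37 °C, 5% CO2. Compound applied at 1 µM for 72 h, then standard MTT reduction read-out. Viability given as mean percentage of formazan formed by treated cells relative to mock-treated cells (0.1% DMSO). Run in quadruplicate, standard error, Student's t-test.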

SMILES	Activity
COc1cc(-c2ccc[nH]2)[nH]c1/C=C1\N=C(C)C(C(=O)CCCCCCCCC(=O)Oc2ccc3c(c2)CC[C@@H]2[C@@H]3CC[C@]3(C)C(=O)CC[C@@H]23)=C1C	inactive
COc1cc(-c2ccc[nH]2)[nH]c1/C=C1\N=C(C)C(C(=O)CCCCC(=O)Oc2ccc3c(c2)CC[C@@H]2[C@@H]3CC[C@]3(C)C(=O)CC[C@@H]23)=C1C	inactive
